# Assay results published in ChEMBL document CHEMBL4689842, “EUbOPEN Chemogenomics Library wave 1” (2021).
# Tested on: HEK-293T
# Experiment: Multiplex assay against HEK293T;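 as to Population Tubulin-Different-Phenotype (%): share of the cells with healthy nuclei that show this phenotype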
# Format: toxicity, cell-based
# Conditions: human
# Method in brief: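 Per cents of healthy-nucleus cells form the tubulin, mitochondrial-mass and membrane-permeability phenotype values. Live cells were stained at seeding with Hoechst33342, BioTracker Green Microtubule Cytoskeleton Dye, MitoTracker Red and Annexin V Alexa Fluor 680. After compound addition they were imaged on a CQ1 microscope at 37°C and 5% CO2, and CellPathfinder machine-learning gating split them into Hoechst high-intensity objects or normal cells, normal cells into healthy, pyknosed or fragmented nuclei, and pyknosed cells into mitotic or apoptotic.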
# [1] = 12 h, 1 µM, compound concentration 1 uM, replicate 1
# [2] = 12 h, 1 µM, compound concentration 1 uM, replicate 2
# [3] = 12 h, 10 µM, compound concentration 10 uM, replicate 1
# [4] = 12 h, 10 µM, compound concentration 10 uM, replicate 2
# [5] = 24 h, 1 µM, compound concentration 1 uM, replicate 1
# [6] = 24 h, 1 µM, compound concentration 1 uM, replicate 2
# [7] = 24 h, 10 µM, compound concentration 10 uM, replicate 1
# [8] = 24 h, 10 µM, compound concentration 10 uM, replicate 2
# [9] = 48 h, 1 µM, compound concentration 1 uM, replicate 1
# [10] = 48 h, 1 µM, compound concentration 1 uM, replicate 2
# [11] = 48 h, 10 µM, compound concentration 10 uM, replicate 1
# [12] = 48 h, 10 µM, compound concentration 10 uM, replicate 2
structure (smiles),measurement,setting,value
C[C@@H](NCCCc1cccc(C(F)(F)F)c1)c1cccc2ccccc12.Cl [CINACALCET HYDROCHLORIDE],Population Apoptotic (%),[1],48%
same,Population Fragmented Nuclei (%),[1],4%
same,Population Healthy Nuclei (%),[1],49%
same,Population Hoechst High Intensity Objects (%),[1],8%
same,Population Membrane Permeable-Phenotype (%),[1],2%
same,Population Mitochondria Different-Phenotype (%),[1],90%
same,Population Mitotic Cells (%),[1],51%
same,Population Normal (%),[1],91%
same,Population Pyknosed Nuclei (%),[1],46%
same,Population Tubulin-Different-Phenotype (%),[1],72%
same,Total Cell Count,[1],382
same,Population Apoptotic (%),[2],16%
same,Population Fragmented Nuclei (%),[2],7%
same,Population Healthy Nuclei (%),[2],32%
same,Population Hoechst High Intensity Objects (%),[2],3%
same,Population Membrane Permeable-Phenotype (%),[2],6%
same,Population Mitochondria Different-Phenotype (%),[2],51%
same,Population Mitotic Cells (%),[2],83%
same,Population Normal (%),[2],96%
same,Population Pyknosed Nuclei (%),[2],60%
same,Population Tubulin-Different-Phenotype (%),[2],67%
same,Total Cell Count,[2],158
same,Population Apoptotic (%),[3],87%
same,Population Fragmented Nuclei (%),[3],12%
same,Population Healthy Nuclei (%),[3],13%
same,Population Hoechst High Intensity Objects (%),[3],19%
same,Population Membrane Permeable-Phenotype (%),[3],0%
same,Population Mitochondria Different-Phenotype (%),[3],95%
same,Population Mitotic Cells (%),[3],12%
same,Population Normal (%),[3],80%
same,Population Pyknosed Nuclei (%),[3],74%
same,Population Tubulin-Different-Phenotype (%),[3],95%
same,Total Cell Count,[3],195
same,Population Apoptotic (%),[4],80%
same,Population Fragmented Nuclei (%),[4],3%
same,Population Healthy Nuclei (%),[4],11%
same,Population Hoechst High Intensity Objects (%),[4],4%
same,Population Mitotic Cells (%),[4],19%
same,Population Normal (%),[4],95%
same,Population Pyknosed Nuclei (%),[4],84%
same,Population Tubulin-Different-Phenotype (%),[4],90%
same,Total Cell Count,[4],193
same,Population Apoptotic (%),[5],40%
same,Population Healthy Nuclei (%),[5],61%
same,Population Hoechst High Intensity Objects (%),[5],7%
same,Population Membrane Permeable-Phenotype (%),[5],1%
same,Population Mitochondria Different-Phenotype (%),[5],77%
same,Population Mitotic Cells (%),[5],59%
same,Population Normal (%),[5],92%
same,Population Pyknosed Nuclei (%),[5],30%
same,Population Tubulin-Different-Phenotype (%),[5],63%
same,Total Cell Count,[5],417
same,Population Apoptotic (%),[6],28%
same,Population Fragmented Nuclei (%),[6],8%
same,Population Healthy Nuclei (%),[6],48%
same,Population Hoechst High Intensity Objects (%),[6],4%
same,Population Membrane Permeable-Phenotype (%),[6],6%
same,Population Mitochondria Different-Phenotype (%),[6],47%
same,Population Mitotic Cells (%),[6],71%
same,Population Normal (%),[6],95%
same,Population Pyknosed Nuclei (%),[6],43%
same,Population Tubulin-Different-Phenotype (%),[6],60%
same,Total Cell Count,[6],201
same,Population Apoptotic (%),[7],87%
same,Population Fragmented Nuclei (%),[7],15%
same,Population Healthy Nuclei (%),[7],15%
same,Population Hoechst High Intensity Objects (%),[7],19%
same,Population Membrane Permeable-Phenotype (%),[7],3%
same,Population Mitotic Cells (%),[7],12%
same,Population Normal (%),[7],80%
same,Population Pyknosed Nuclei (%),[7],68%
same,Population Tubulin-Different-Phenotype (%),[7],96%
same,Total Cell Count,[7],227
same,Population Apoptotic (%),[8],86%
same,Population Fragmented Nuclei (%),[8],4%
same,Population Healthy Nuclei (%),[8],18%
same,Population Hoechst High Intensity Objects (%),[8],8%
same,Population Membrane Permeable-Phenotype (%),[8],6%
same,Population Mitochondria Different-Phenotype (%),[8],100%
same,Population Mitotic Cells (%),[8],13%
same,Population Normal (%),[8],91%
same,Population Pyknosed Nuclei (%),[8],76%
same,Population Tubulin-Different-Phenotype (%),[8],84%
same,Total Cell Count,[8],198
same,Population Apoptotic (%),[9],27%
same,Population Fragmented Nuclei (%),[9],7%
same,Population Healthy Nuclei (%),[9],79%
same,Population Membrane Permeable-Phenotype (%),[9],1%
same,Population Mitochondria Different-Phenotype (%),[9],43%
same,Population Mitotic Cells (%),[9],72%
same,Population Pyknosed Nuclei (%),[9],12%
same,Population Tubulin-Different-Phenotype (%),[9],48%
same,Total Cell Count,[9],730
same,Population Apoptotic (%),[10],21%
same,Population Fragmented Nuclei (%),[10],3%
same,Population Healthy Nuclei (%),[10],74%
same,Population Hoechst High Intensity Objects (%),[10],5%
same,Population Membrane Permeable-Phenotype (%),[10],9%
same,Population Mitochondria Different-Phenotype (%),[10],23%
same,Population Mitotic Cells (%),[10],78%
same,Population Normal (%),[10],94%
same,Population Pyknosed Nuclei (%),[10],22%
same,Population Tubulin-Different-Phenotype (%),[10],57%
same,Total Cell Count,[10],266
same,Population Apoptotic (%),[11],90%
same,Population Fragmented Nuclei (%),[11],24%
same,Population Healthy Nuclei (%),[11],12%
same,Population Hoechst High Intensity Objects (%),[11],18%
same,Population Membrane Permeable-Phenotype (%),[11],0%
same,Population Mitochondria Different-Phenotype (%),[11],100%
same,Population Mitotic Cells (%),[11],9%
same,Population Normal (%),[11],81%
same,Population Pyknosed Nuclei (%),[11],63%
same,Population Tubulin-Different-Phenotype (%),[11],86%
same,Total Cell Count,[11],216
same,Population Apoptotic (%),[12],89%
same,Population Fragmented Nuclei (%),[12],6%
same,Population Healthy Nuclei (%),[12],18%
same,Population Hoechst High Intensity Objects (%),[12],9%
same,Population Membrane Permeable-Phenotype (%),[12],8%
same,Population Mitochondria Different-Phenotype (%),[12],94%
same,Population Mitotic Cells (%),[12],10%
same,Population Normal (%),[12],90%
same,Population Pyknosed Nuclei (%),[12],75%
same,Population Tubulin-Different-Phenotype (%),[12],70%
same,Total Cell Count,[12],203
